Calls of active or inactive are those of the source. The rule behind the calls is not given here.
Experiments:
[1] = biological target: T1, 3-hydroxy-3-methylglutaryl-coenzyme A reductase (Homo sapiens, UniProt P04035); experiment: (§1) Induction of degradation of Flag-tagged human HMGCR-dCat-ELuc membrane domain (1 to 499 residues) expressed in HEK293 cells assessed as reduction in HMGCR-dCat-Eluc protein level after 4 hrs by luciferase reporter assay; type: cell-based
T1 sequence (P04035 whole entry): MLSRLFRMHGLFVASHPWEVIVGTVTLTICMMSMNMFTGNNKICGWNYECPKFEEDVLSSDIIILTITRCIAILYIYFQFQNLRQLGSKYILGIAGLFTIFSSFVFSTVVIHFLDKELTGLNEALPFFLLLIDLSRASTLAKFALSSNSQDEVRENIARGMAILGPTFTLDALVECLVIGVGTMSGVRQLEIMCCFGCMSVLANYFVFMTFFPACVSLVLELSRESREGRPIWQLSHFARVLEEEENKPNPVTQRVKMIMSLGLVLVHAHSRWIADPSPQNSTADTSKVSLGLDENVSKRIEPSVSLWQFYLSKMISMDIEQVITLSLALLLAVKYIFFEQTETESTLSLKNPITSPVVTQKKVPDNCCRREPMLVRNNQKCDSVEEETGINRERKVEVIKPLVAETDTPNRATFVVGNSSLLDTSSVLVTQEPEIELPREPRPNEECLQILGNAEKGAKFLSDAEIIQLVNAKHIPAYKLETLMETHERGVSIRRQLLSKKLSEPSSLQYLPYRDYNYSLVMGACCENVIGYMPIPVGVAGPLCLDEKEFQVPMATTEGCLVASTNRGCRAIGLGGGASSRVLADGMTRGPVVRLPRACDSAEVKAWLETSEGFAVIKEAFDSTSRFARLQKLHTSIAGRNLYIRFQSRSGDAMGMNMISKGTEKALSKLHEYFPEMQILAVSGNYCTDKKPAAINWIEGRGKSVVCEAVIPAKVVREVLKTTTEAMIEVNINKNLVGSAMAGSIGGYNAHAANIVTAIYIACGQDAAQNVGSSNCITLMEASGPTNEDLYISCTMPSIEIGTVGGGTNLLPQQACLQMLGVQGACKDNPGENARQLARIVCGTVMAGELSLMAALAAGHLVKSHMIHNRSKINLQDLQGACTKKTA
In short: (§2)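 HEK293 cells stably expressing HMGCR-dCat-ELuc (FLAG-tagged membrane domain, residues 1-499, emerald luciferase) in DMEM/10% FBS. Compound treatment 4 h, then remaining fusion quantified by luciferase luminescence. Normalized to 0.1% DMSO vehicle as % of control. EC50 given as mean ± SD of more than three independent dose-response experiments.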

HEK293 [2] = experiment: Cytotoxicity against human HEK293 cells assessed as cell viability at 0.01 to 10 uM incubated for 4 hrs by CytoRed viability assay; type: cell-based; details: hek293, 4 h, dose 0.01-10 µM
In short: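 CytoRed esterase-based viability read in the same wells as the 4 h HMGCR-dCat-ELuc stable HEK293 degradation assay, just before luciferase measurement.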

[3] = biological target: T2, 3-hydroxy-3-methylglutaryl-coenzyme A reductase (Homo sapiens) (UniProt P04035); experiment: Induction of degradation of Flag-tagged human HMGCR-dCat-ELuc membrane domain (1 to 499 residues) expressed in HEK293 cells assessed as reduction in HMGCR-dCat-Eluc protein level at 10 uM after 4 hrs by luciferase reporter assay; type: cell-based; in short: as §2
T2 sequence (whole entry): T1 sequence (P04035 whole entry)

HEK293 [4] = experiment: Cytotoxicity against human HEK293 cells assessed as reduction in cell viability at 10 uM incubated for 4 hrs by CytoRed viability assay; type: cell-based; details: hek293, 4 h
In short: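 HEK293 cells stably expressing HMGCR-dCat-ELuc (HMGCR residues 1-499 with FLAG tag and emerald luciferase) are grown in DMEM with 10% FBS and penicillin-streptomycin at 5% CO2. Cells are dosed for 4 h. CytoRed, which reads cellular esterase activity, is measured in the same wells just before the luciferase read. The vehicle is 0.1% DMSO.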

[5] = biological target: T2, 3-hydroxy-3-methylglutaryl-coenzyme A reductase (Homo sapiens); experiment: as §1; type: cell-based; in short: as §2
[6] = biological target: T2, 3-hydroxy-3-methylglutaryl-coenzyme A reductase (Homo sapiens); experiment: Binding affinity to Flag-tagged human HMGCR-dCat-ELuc membrane domain (1 to 499 residues) transfected in HEK293 cell membrane co-transfected with p-CMV-Insig1-myc-FLAG at 20 uM preincubated for 30 mins followed by irradiation with UV light for 3 mins in presence of 50 to 200 uM SRP3042 by immunoprecipitation analysis; type: cell membranes
[7] = biological target: T2, 3-hydroxy-3-methylglutaryl-coenzyme A reductase (Homo sapiens); experiment: Binding affinity to Flag-tagged human HMGCR-dCat-ELuc membrane domain (1 to 499 residues) transfected in HEK293 cell membrane co-transfected with p-CMV-Insig1-myc-FLAG at 20 uM preincubated for 30 mins followed by irradiation with UV light for 3 mins by immunoprecipitation analysis; type: cell membranes
[8] = biological target: T3, Insulin-induced gene 1 protein (Homo sapiens) (UniProt O15503); experiment: Binding affinity to FLAG/myc-tagged Insig1 transfected in HEK293 cell membrane co-transfected with Flag-tagged human HMGCR-dCat-Eluc membrane domain (1 to 499 residues) at 20 uM preincubated for 30 mins followed by irradiation with UV light for 3 mins by immunoprecipitation analysis; type: cell membranes
T3 sequence (whole entry): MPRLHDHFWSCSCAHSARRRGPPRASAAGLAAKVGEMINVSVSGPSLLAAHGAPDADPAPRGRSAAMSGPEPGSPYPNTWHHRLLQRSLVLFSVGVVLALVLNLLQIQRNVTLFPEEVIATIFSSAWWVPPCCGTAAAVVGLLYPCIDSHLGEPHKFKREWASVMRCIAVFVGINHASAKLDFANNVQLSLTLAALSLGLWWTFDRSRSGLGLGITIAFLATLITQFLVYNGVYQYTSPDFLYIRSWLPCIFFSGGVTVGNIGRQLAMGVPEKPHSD

| SMILES | Activity (HEK293 [2]) | EC50 ([1]; read-out: EC50) [nM] | other results |
| --- | --- | --- | --- |
| CCOP(=O)(OCC)C(=Cc1ccc(O)cc1)P(=O)(OCC)OCC | Non-Toxic | – | EC50 ([1]; hek293): Not Active; Activity [3]: inactive |
| C#Cc1cc(CC(P(=O)(OC(C)C)OC(C)C)P(=O)(OC(C)C)OC(C)C)cc(N=[N+]=[N-])c1 | Non-Toxic | – | EC50 ([1]; hek293): Not Active; Activity [3]: inactive |
| CC(C)OP(=O)(OC(C)C)C(Cc1cc(C(C)(C)C)cc(C(C)(C)C)c1)P(=O)(OC(C)C)OC(C)C | Non-Toxic | 317 | – |
| C#CCCOP(=O)(OC(C)C)C(Cc1cc(C(C)(C)C)nc(C(C)(C)C)c1)P(=O)(OC(C)C)OC(C)C (stereo not drawn) | Non-Toxic | 795 | – |
| CCOP(=O)(OCC)C(=Cc1cc(C(C)(C)C)cc(C(C)(C)C)c1)P(=O)(OCC)OCC | Non-Toxic | 1160 | – |
| CCOP(=O)(OCC)C(=Cc1cc(C(C)(C)C)c(O)c(C(C)(C)C)c1)P(=O)(OCC)OCC | – | 1100 | Activity (HEK293 [4]): Toxic |
| C#CCOP(=O)(OC(C)C)C(Cc1cc(C(C)(C)C)nc(C(C)(C)C)c1)P(=O)(OC(C)C)OC(C)C (stereo not drawn) | Non-Toxic | 633 | – |
| CC(C)OP(=O)(OC(C)C)C(Cc1cc(N=[N+]=[N-])cc(C(C)(C)C)c1)P(=O)(OC(C)C)OC(C)C | Non-Toxic | 1660 | – |
| CC(C)OP(=O)(OC(C)C)C(Cc1cc(C(C)(C)C)c(O)c(C(C)(C)C)c1)P(=O)(OC(C)C)OC(C)C [APOMINE] | Non-Toxic | 876 | – |
| CCOP(=O)(OCC)C(Cc1cc(C(C)(C)C)c(O)c(C(C)(C)C)c1)P(=O)(OCC)OCC | Non-Toxic | 2770 | – |
| CCOP(=O)(OCC)C(=Cc1ccc(O)c(C(C)(C)C)c1)P(=O)(OCC)OCC | Non-Toxic | – | EC50 ([1]; hek293): Not Active; Activity [3]: inactive |
| C#CCCC1(CCOP(=O)(OC(C)C)C(Cc2cc(C(C)(C)C)nc(C(C)(C)C)c2)P(=O)(OC(C)C)OC(C)C)N=N1 (stereo not drawn) | Non-Toxic | 417 | Activity [5]: Dose-dependent effect; Activity [6]: inactive; Activity [7]: Active; Activity [8]: inactive |
| CC(C)OP(=O)(OC(C)C)C(=Cc1cc(C(C)(C)C)c(O)c(C(C)(C)C)c1)P(=O)(OC(C)C)OC(C)C | – | 1340 | Activity (HEK293 [4]): Toxic |
| CC(C)OP(=O)(O)C(Cc1cc(C(C)(C)C)nc(C(C)(C)C)c1)P(=O)(OC(C)C)OC(C)C (stereo not drawn) | Non-Toxic | – | EC50 ([1]; hek293): Not Active; Activity [3]: inactive |
| C#Cc1cc(CC(P(=O)(OC(C)C)OC(C)C)P(=O)(OC(C)C)OC(C)C)cc(C(C)(C)C)c1 | Non-Toxic | 3540 | – |
| CC(C)OP(=O)(OC(C)C)C(Cc1cc(I)cc(C(C)(C)C)c1)P(=O)(OC(C)C)OC(C)C | Non-Toxic | 1460 | – |
| CC(C)OP(=O)(OC(C)C)C(Cc1cc(C(C)(C)C)nc(C(C)(C)C)c1)P(=O)(OC(C)C)OC(C)C | Non-Toxic | 153 | Activity [5]: Dose-dependent effect |

Reference: ChEMBL document CHEMBL4725260, “Bisphosphonate esters interact with HMG-CoA reductase membrane domain to induce its degradation” (Bioorg Med Chem, 2020)
